Measurements from different studies.
Lines come from different studies, so protocols differ.
CTSB: Cathepsin B (CTSB, Homo sapiens, UniProt P07858)
STAT3: Signal transducer and activator of transcription 3 (STAT3, Homo sapiens, UniProt P40763)

CCC(C(=O)Nc1cc(NC2CNC2)ccc1C)n1cccc2nc(SCc3ccc(F)cc3)nc1-2 (stereo not shown)
IC50 (CTSB; enzyme activity; inhibitor): > 100000 nM

COC(=O)c1cc(N(C)C(=O)c2ccn3ncc(-c4ccc(C(=O)O)cc4)c3c2)ccc1Cl
IC50 (Serine/threonine-protein kinase pim-1 (PIM1, Homo sapiens, UniProt P11309); enzyme activity; inhibitor): 93.7 nM

CC[C@H](C)[C@H](NC(=O)[C@H](CO)NC(=O)CNC(=O)[C@@H](NC(=O)[C@@H](NC(=O)[C@@H](NC(=O)CN)[C@@H](C)O)C(C)C)[C@@H](C)O)C(=O)N[C@@H](CC(C)C)C(=O)N[C@H](C(=O)N1CCC[C@H]1C(=O)N[C@H](C(=O)N[C@@H](CC(=O)O)C(=O)N[C@@H](Cc1ccc(O)cc1)C(=O)NCC(=O)N[C@H]1CSSC[C@@H](C(=O)N[C@@H](CO)C(=O)N[C@H](C(=O)N[C@@H](C)C(=O)N[C@@H](CCSC)C(=O)N[C@@H](Cc2ccc(O)cc2)C(=O)NCC(=O)NCC(=O)N[C@H](C(=O)N[C@H](C(=O)N[C@@H](CC(=O)O)C(=O)N2CCC[C@H]2C(=O)N[C@H](C(=O)N[C@@H](CCCNC(=N)N)C(=O)N[C@@H](Cc2ccccc2)C(=O)N2CCC[C@H]2C(=O)N[C@@H](CC(N)=O)C(=O)N[C@@H](C)C(=O)N[C@@H](Cc2c[nH]c3ccccc23)C(=O)N[C@@H](CCCNC(=N)N)C(=O)N[C@@H](CCC(=O)O)C(=O)N[C@@H](CC(C)C)C(=O)O)[C@@H](C)CC)[C@@H](C)CC)C(C)C)C(C)C)NC(=O)[C@H](CC(C)C)NC(=O)[C@H](Cc2ccccc2)NC(=O)[C@@H]2CCCN2C(=O)[C@H](CC(N)=O)NC(=O)[C@H](Cc2ccccc2)NC1=O)[C@@H](C)CC)[C@@H](C)O
IC50 (CTSB; enzyme activity; inhibitor): > 200000 nM

NC(=O)CC[C@H](NC(=O)[C@@H]1CC[C@@H]2CCN(C(=O)CCCCCC#Cc3cccc4c3CN(C3CCC(=O)NC3=O)C4=O)C[C@H](NC(=O)c3cc4cc(C(=O)P(=O)(O)O)ccc4[nH]3)C(=O)N21)C(=O)NC(c1ccccc1)c1ccccc1 (stereo partly shown)
DC50 (STAT3; protein level; degrader; luciferase): 360 to 380 nM

CNC(=O)c1ccc(-c2cnn3ccc(C(=O)N(C)c4ccc(Cl)c(C(=O)O)c4)cc23)cc1
IC50 (ALK tyrosine kinase receptor (ALK, Homo sapiens, UniProt Q9UM73); enzyme activity; inhibitor): > 30000 nM

Cn1nccc1[C@]1(CNC(=O)c2ccc(F)c(F)c2-c2ccc(C(F)(F)F)cc2)NC(=O)NC1=O
IC50 (CTSB; enzyme activity; inhibitor): > 100000 nM

CCC(C(=O)Nc1cc(NC2CCNC2)ccc1C)n1cc(Br)cc2nc(SCc3ccc(F)cc3)nc1-2 (stereo not shown)
IC50 (CTSB; enzyme activity; inhibitor): > 100000 nM

NC(=O)CC[C@H](NC(=O)[C@@H]1CC[C@@H]2CCN(C(=O)CCCCCC#Cc3cccc4c3CN(C3CCC(=O)NC3=O)C4=O)C[C@H](NC(=O)c3cc4cc(C(F)(F)P(=O)(O)O)ccc4[nH]3)C(=O)N21)C(=O)NC(c1ccccc1)c1ccccc1 (stereo partly shown)
DC50 (STAT3; protein level; degrader; luciferase): 360 to 380 nM

CC(C)C[C@H](NC(=O)[C@H]1O[C@@H]1C(=O)O)C(=O)NCCCCN=C(N)N
IC50 (CTSB; enzyme activity; inhibitor): 5.2 nM

CC(=O)N[C@H]1Cc2ccc(cc2)OC/C=C/C[C@@H](C(=O)N[C@@H](CCCNC(=N)N)C(=O)c2nc3ccccc3s2)NC(=O)[C@H](CC(C)C)NC1=O
IC50 (Suppressor of tumorigenicity 14 protein (ST14, Homo sapiens, UniProt Q9Y5Y6); enzyme activity; inhibitor; fluorescence; with preincubation): 4.6 nM
